According to ChEMBL document CHEMBL1821654, “Synthesis and biological evaluation of analogues of M6G” (2011):
Calls of active or inactive are those of the source.

Legend:
Mus musculus [1] = experiment: Analgesic activity in sc dosed Swiss mouse assessed as assessed as thermal-stimulus induced tail flick latency after 60 mins; type: functional; details: 1 h
Mus musculus [2] = experiment: Analgesic activity in Swiss mouse assessed as maximum possible tail flick latency at 1.25 mg/kg, sc; type: functional; details: route subcutaneous
Outline: (§1)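 Male Swiss mice, 12 per group, were given compound subcutaneously at doses between 1.25 and 30 mg/kg. Analgesia was measured by tail-flick with an 8 s cut-off to avoid tissue damage. Readings were taken several times from 20 to 120 min after dosing. Inhibition was expressed as percent maximum possible effect (%MPE) by the D'Amour–Smith method.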

Mus musculus [3] = experiment: Analgesic activity in Swiss mouse assessed as maximum possible tail flick latency at 1.25 mg/kg, sc upto 120 mins; type: functional, organism-based; set-up: dose 1.25 mg/kg; outline: as §1
Mus musculus [4] = experiment: Analgesic activity in sc dosed Swiss mouse assessed as assessed as thermal-stimulus induced tail flick latency after 30 mins; details: 0.5 h
Mus musculus [5] = experiment: Analgesic activity in Swiss mouse assessed as maximum possible tail flick latency at 10 mg/kg, po; type: functional
Outline: (§2)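 Compound was given […] to male Swiss mice, 12 per group. Analgesia was measured by tail-flick with an 8 s cut-off. Responsiveness was read several times from 20 to 120 min after dosing. Tail-flick inhibition was expressed as percent maximum possible effect (%MPE) by the D'Amour–Smith method.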

Mus musculus [6] = experiment: Analgesic activity in po dosed Swiss mouse assessed as thermal-stimulus induced tail flick latency; type: functional; outline: as §2

Row | SMILES | MPE (Mus musculus [2]) [%] | Activity (Mus musculus [3]) | further results
1 | CN1CC[C@]23c4c5ccc(O)c4O[C@H]2[C@@H](O[C@@H]2O[C@H](C(=O)O)[C@@H](O)[C@H](O)[C@H]2O)C=C[C@H]3[C@H]1C5 [MORPHINE GLUCURONIDE] |  |  | ED50 (Mus musculus [1]): 2.7 mg/kg
2 | Cc1nnc([C@H]2O[C@@H](O[C@H]3C=C[C@H]4[C@H]5Cc6ccc(O)c7c6[C@@]4(CCN5C)[C@H]3O7)[C@H](O)[C@@H](O)[C@@H]2O)o1.O=C(O)C(F)(F)F | 80 | Active | 
3 | CN1CC[C@]23c4c5ccc(O)c4O[C@H]2[C@@H](O)C=C[C@H]3[C@H]1C5 [MORPHINE] |  |  | ED50 (Mus musculus [4]): 4.4 mg/kg
4 | CN1CC[C@]23c4c5ccc(O)c4O[C@H]2[C@@H](O[C@@H]2O[C@H](c4nc6n(n4)CCC(O)N6)[C@@H](O)[C@H](O)[C@H]2O)C=C[C@H]3[C@H]1C5.O=C(O)C(F)(F)F (stereo not given in full) | 80 | Active | 
5 | CN1CC[C@]23c4c5ccc(O)c4O[C@H]2[C@@H](O[C@@H]2O[C@H](c4nnn[nH]4)[C@@H](O)[C@H](O)[C@H]2O)C=C[C@H]3[C@H]1C5.O=C(O)C(F)(F)F | 80 | Active | MPE (Mus musculus [5]): 78%; ED50 (Mus musculus [6]): 2.5 mg/kg
